Efflux pump inh = inhibitors of Candida efflux pumps in yeast, primary screen, S. cerevisiae, Nile Red, multiplex | AID 485275, 2010 | S. cerevisiae Candida pump triplex | 330,000 tested, 0.44% active | inhibition, % at 10 µM;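 active = plate passing quality check with inhibition over a set limit, or well fluorescence over plate mean plus 4 SD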;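 also: Nile Red retained in pooled yeast measured as flow cytometry median fluorescence; 0% = buffer negative control and 100% = Enniatin B positive control; higher means more Nile Red kept so more efflux inhibition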
TAG inh = inhibitors of triacylglycerol accumulation, primary screen, cell-based, uHTS, fluorescence, H9c2 | H9c2 cells, Nile Red lipid (TAG) fluorescence; cells loaded with 200 µM oleic acid | inhibition, % at 12.5 µM | 230,000 tested, 0.66% active;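 active = pattern-corrected inhibition of lipid staining of at least 50% with the nuclear-stain viability signal not falling by more than 50%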;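 also: 0% = DMSO wells and 100% = triacsin C control wells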
TbMetRS inhib = T. brucei MetRS inhibitors, primary screen, biochemical, luminescence. methionyl-tRNA synthetase (Trypanosoma brucei brucei). purified T. brucei MetRS, ATP depletion, Kinase-Glo luminescence. inhibition, % at 11.9 µM. 360,000 tested, 0.4% active. AID 624268, 2012;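 active = inhibition above a per-plate cutoff of the control wells' mean inhibition plus 3 SD, cut at about 5.5% in these data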;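 also: 0% = DMSO wells median and 100% = median of wells with control inhibitor compound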
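Assay system: T. brucei methionyl-tRNA synthetase, purified | Medium: HEPES buffer with MgCl2, KCl, DTT, spermine, BSA, pyrophosphatase | Compound: 11.9 µM single point | Incubation: 15 min enzyme-compound preincubation, 2 h reaction, 10 min detection, 25 °C | Measured by: Kinase-Glo luciferase luminescence reporting remaining unconsumed ATP | Measure: % inhibition normalized to control-well medians | Replication: Singlicate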
AHR act = AHR activators, primary screen, cell-based, luminescence, luciferase reporter, human; 320,000 tested, 2.5% active; activation, % at 5 µM; AHR-responsive luciferase reporter cells; in the data active = activation above about 47%;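 also: 0% = vehicle wells and 100% = reference agonist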
Target sequence (P35869 whole entry, looked up): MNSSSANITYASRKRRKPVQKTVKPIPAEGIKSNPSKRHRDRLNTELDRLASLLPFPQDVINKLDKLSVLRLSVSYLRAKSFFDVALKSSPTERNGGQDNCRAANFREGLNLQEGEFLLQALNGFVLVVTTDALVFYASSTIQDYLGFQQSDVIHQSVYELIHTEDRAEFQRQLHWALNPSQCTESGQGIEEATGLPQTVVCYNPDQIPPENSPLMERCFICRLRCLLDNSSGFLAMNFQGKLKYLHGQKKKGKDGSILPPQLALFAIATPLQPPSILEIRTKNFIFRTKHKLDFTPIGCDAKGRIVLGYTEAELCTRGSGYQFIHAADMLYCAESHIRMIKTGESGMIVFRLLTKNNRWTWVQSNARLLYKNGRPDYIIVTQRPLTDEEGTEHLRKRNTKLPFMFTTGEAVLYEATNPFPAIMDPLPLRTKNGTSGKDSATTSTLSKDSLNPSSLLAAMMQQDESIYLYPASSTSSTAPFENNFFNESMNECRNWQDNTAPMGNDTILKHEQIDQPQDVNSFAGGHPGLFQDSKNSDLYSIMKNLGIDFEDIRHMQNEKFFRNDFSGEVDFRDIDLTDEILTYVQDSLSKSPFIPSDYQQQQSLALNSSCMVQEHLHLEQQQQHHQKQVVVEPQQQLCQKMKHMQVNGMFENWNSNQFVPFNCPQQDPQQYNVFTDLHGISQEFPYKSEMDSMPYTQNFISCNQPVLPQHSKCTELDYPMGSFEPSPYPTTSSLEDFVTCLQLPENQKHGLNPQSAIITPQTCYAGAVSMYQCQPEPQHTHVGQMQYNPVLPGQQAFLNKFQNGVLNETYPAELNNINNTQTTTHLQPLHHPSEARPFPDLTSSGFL
SMARCA2 activ = SMARCA2 (BRM) function activators, primary screen, cell-based, luminescence, high throughput; MG213 cells, MMTV-luciferase reporter, dexamethasone, overnight; activation, % at 9.1 µM; 370,000 tested, 1% active; in the data active = activation above about 7.8%;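 also: 0% = vehicle wells and 100% = reference activator wells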
Tb MetRS conf = T. brucei MetRS inhibitors, confirmation, biochemical, luminescence; AID 624412, 2012; 1,400 tested, 93% active; shares compounds with TbMetRS inhib; inhibition, % at 11.9 µM; T. brucei MetRS enzyme, luminescence (ATP depletion); in the data active = inhibition above about 7%
Jurkat tox = Jurkat T cell cytotoxicity, cytotoxicity control for T. brucei MetRS inhibitor project, luminescence, high throughput. inhibition, % at 8.3 µM. shares compounds with TbMetRS inhib. 1,400 tested, 12% active. Jurkat cells viability, ATP luminescence; in the data active = inhibition above about 15%;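 also: 0% = vehicle and 100% = reference inhibitor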
TbMetRS FP orth = T. brucei MetRS inhibitors, orthogonal assay for T. brucei MetRS inhibitor project, biochemical, fluorescence polarization | 1,400 tested, 44% active | purified T. brucei MetRS | inhibition, % at 11.9 µM | shares compounds with TbMetRS inhib; in the data active = inhibition above about 17%;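 also: 0% = vehicle wells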
* marks the source's active call; other numbers are inactive results; / = not tested or not shown. Only some compounds are listed: those with a hit (about 4.1% of all), similar ones and a draw of the others.

SMILES | Efflux pump inh | TAG inh | TbMetRS inhib | AHR act | SMARCA2 activ | Tb MetRS conf | Jurkat tox | TbMetRS FP orth
O=C(OC(C(=O)c1c[nH]c2ccccc12)c1ccccc1)c1cnccn1 (stereo not drawn) | -0.1 | / | 14.6* | 10.8 | 1.7 | 27.1* | -4.4 | 17.4*
O=[N+]([O-])c1ccc(NC(=S)NCCc2ccc(Cl)cc2)cc1 | -0.2 | 0.9 | 6.9* | -2.1 | -12.4 | 13.1* | 35.9* | 47.3*
Cc1ccc2nc(C)c(CN3CCN(c4ccc([N+](=O)[O-])cc4Cl)CC3)n2c1 | -0.2 | / | 25.8* | -5.9 | -3.7 | 44.5* | 46.9* | 24.8*
COc1ccc(CNC(=O)CSc2nnc3c(n2)[nH]c2ccc(C)cc23)cc1 | -0.1 | / | 33.5* | 4.9 | -1.4 | 82.2* | 0.3 | 55.1*
CCn1c(NCc2cc(OC)ccc2OC)nc2ccccc21 | 0.1 | -22.8 | 9.8* | 4.1 | 3.3 | 20.1* | 2.3 | 3.5
Cc1cc(C)nc(NS(=O)(=O)c2ccc(NC(=O)Nc3ccccc3F)cc2)n1 | 0.1 | 16.4 | 7.3* | -2.4 | -2.7 | 16.2* | -8.2 | 2.3
Cc1cccc(NCc2nc3ccccc3n2Cc2ccccc2)c1 | 0.1 | / | -0.8 | 8.2 | 0.0 | / | / | /
CCCN=C(C)C1=C(O)c2ccccc2C1=O | 0.0 | / | 0.1 | -1.6 | 4.8 | / | / | /
Cc1ccccc1NC(=O)CSc1nnc(-c2cc(-c3ccccc3)n[nH]2)n1N | / | / | / | / | 0.5 | / | / | /
CC(C(=O)Nc1ccc(O)cc1)c1cccc(C(=O)c2ccccc2)c1 (stereo not drawn) | -0.1 | / | 21.8* | 0.0 | -3.8 | 30.1* | 18.8* | 31.3*
COc1cccc(CNC(=O)CSc2nnc3c(n2)[nH]c2ccccc23)c1 | 0.1 | / | 20.2* | 5.2 | -1.3 | 64.1* | 4.7 | 35.0*
Cc1nnc2sc(COc3ccccc3)nn2c1=O | 0.1 | / | 0.0 | 3.5 | -0.6 | / | / | /
O=C(NCC(O)c1ccc([N+](=O)[O-])cc1)Nc1ccccc1 (stereo not drawn) | 2.4 | / | 27.2* | 2.9 | -1.8 | 46.2* | -7.2 | 21.3*
O=C(CN1CCN(Cc2ccc3c(c2)OCO3)CC1)c1c[nH]c2ccccc12 | -0.2 | 13.7 | 13.6* | 14.8 | -0.7 | 27.0* | -3.5 | 8.6
CCN(CC)C(=O)c1cccc(-c2csc(C(O)c3ccco3)n2)c1 (stereo not drawn) | / | 7.0 | 0.1 | / | -3.4 | / | / | /
O=C(Cn1c2[n+](c3ccc(C(F)(F)F)cc31)CCCCC2)Nc1ccccc1 | -0.5 | 7.9 | 28.2* | 2.4 | -3.3 | 35.4* | -5.8 | 16.6
Cc1cccc(N=Nc2c(O)[nH]c3ccc(Br)cc23)c1 | -0.2 | / | -0.7 | 42.3 | 3.4 | / | / | /
Nc1[nH]c(C(=O)c2ccccc2)c(-c2ccc3ccccc3c2)c1C(=O)NCc1ccc(-c2ccccc2)cc1 | / | / | / | / | -0.9 | / | / | /
CCOc1ccc(NC(=O)COc2nsnc2N2CCCCC2)cc1 | -0.1 | / | -0.7 | 4.8 | 0.7 | / | / | /
O=C(CSc1nc2ccc(Cl)cc2[nH]1)c1c[nH]c2ccccc12 | 0.0 | 10.5 | 15.2* | 76.8* | -2.4 | 20.4* | -1.4 | 25.4*
C[C@H](O)[C@@H]1C(=O)N2CCc3c([nH]c4ccccc34)[C@@H]2C[C@@H]1N(C)Cc1ccc(Cl)cc1 | / | 11.8 | 86.7* | / | 0.2 | 104.4* | -5.5 | 83.4*
Cn1c2ccccc2c(=O)c2cc(C#CC3(O)CCCCC3)ccc21 | 0.1 | -11.9 | -0.5 | -15.0 | 0.2 | / | / | /
Cc1nn(C(=O)CNC(=O)c2ccccc2)c(C)c1C | 0.3 | -5.5 | 0.1 | 0.8 | -3.3 | / | / | /
O=C(CSc1nc2ccccc2[nH]1)Nc1ccc(F)c(F)c1 | 0.2 | / | 36.4* | 1.1 | -4.3 | 51.0* | 0.5 | 26.0*

Screening data (PubChem BioAssay)
